Among the data in ChEMBL document CHEMBL3232830, “Effect of prime-site sequence of retro-inverso-modified HTLV-1 protease inhibitor” (Bioorg Med Chem, 2014) are IC50 values, retold here.

Starred links: 1 amine or outer side, 2 acyl side, 3 side chain; linkers in the order of their positions; H or OH if unused. Non-standard residues stand in square brackets, D forms with d. Residues, ends and D or L forms follow the SMILES beside them. *: point of attachment. X1 = CC(C)C[C@H](C(=O)[*:2])[C@H](O)C[C@H]1CCCN1[*:1]; CO = O=C([*:1])[*:2]; NHBn = c1ccc(CN*)cc1

Chain of Protease (Human T-cell leukemia virus type I, UniProt Q82134, C109A/C90A/L40I) (Q82134 entry or part of it C109A/C90A/L40I): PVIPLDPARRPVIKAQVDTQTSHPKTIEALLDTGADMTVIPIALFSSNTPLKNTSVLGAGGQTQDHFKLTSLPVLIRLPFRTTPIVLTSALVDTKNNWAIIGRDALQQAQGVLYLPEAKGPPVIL

In the first test the target is Protease (Human T-cell leukemia virus type I, UniProt Q82134, L40I/C90A/C109A). The test can be described thus: (§1) Inhibition of HTLV-1 protease L40I/C90A/C109A mutant using dodecapeptide as substrate by HPLC analysis. In outline: (§2)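 Synthetic mutant HTLV-1 protease at 5.6 nM, with a dodecapeptide substrate, in 0.5 M sodium acetate pH 5.6 containing 10% glycerol, 10 mM DTT and 4 M NaCl. Loss of substrate during incubation followed by reversed-phase HPLC (C18, 10–40% CH3CN gradient over 30 min in 0.1% TFA). IC50 from a sigmoidal dose–response curve; assay run three times.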
Chain of Protease (Human T-cell leukemia virus type I, UniProt Q82134, L40I/C90A/C109A) (Q82134 entry or part of it L40I/C90A/C109A): as the sequence (Q82134 entry or part of it C109A/C90A/L40I) above
What is called IC50 is the concentration needed to halve the response being measured. A higher IC50 goes with weaker potency in that assay. With `CC[C@@H](C)[C@@H](NC(=O)[C@@H](CC(C)C)[C@H](O)C[C@H]1CCCN1)C(=O)N[C@@H](C(=O)N1CCC[C@@H]1C(=O)N1CCC[C@@H]1C(N)=O)C(C)C`, the IC50 entry was “Not Active”.

A further test concerns the target Protease (Human T-cell leukemia virus type I, UniProt Q82134, C109A/C90A/L40I). The test is described as §1. In outline:
as §2
As for `CC[C@@H](C)[C@@H](NC(=O)[C@@H](CC(C)C)[C@H](O)C[C@H]1CCCN1C(=O)C(C)(C)C)C(=O)N[C@@H](C(=O)N1CCC[C@@H]1C(=O)N1CCC[C@@H]1C(N)=O)C(C)C`, the half-maximal inhibitory concentration (IC50) came to 1000 µM. In turn, `CC[C@@H](C)[C@@H](NC(=O)[C@@H](CC(C)C)[C@H](O)C[C@H]1CCCN1C(=O)c1ccccc1)C(=O)N[C@@H](C(=O)N1CCC[C@@H]1C(=O)N1CCC[C@@H]1C(N)=O)C(C)C` came in with an IC50 of 1100 µM. The compound `CC[C@@H](C)[C@@H](NC(=O)[C@@H](CC(C)C)[C@H](O)C[C@H]1CCCN1C(=O)OCc1ccccc1)C(=O)N[C@@H](C(=O)N1CCC[C@@H]1C(=O)N1CCC[C@@H]1C(N)=O)C(C)C` showed an IC50 of 380 µM.

For the compound `CC[C@@H](C)[C@@H](NC(=O)[C@@H](CC(C)C)[C@H](O)C[C@H]1CCCN1C(=O)/C=C/c1ccccc1)C(=O)N[C@@H](C(=O)N1CCC[C@@H]1C(=O)N1CCC[C@@H]1C(N)=O)C(C)C`, the IC50 came to 290 µM. The IC50 values of the last two compounds are within 1.5-fold of each other.

For the compound `CC[C@@H](C)[C@@H](NC(=O)[C@@H](CC(C)C)[C@H](O)C[C@H]1CCCN1C(=O)CCc1ccccc1)C(=O)N[C@@H](C(=O)N1CCC[C@@H]1C(=O)N1CCC[C@@H]1C(N)=O)C(C)C`, half-maximal inhibition (IC50) required 160 µM. Compared with the last compound, the IC50 is about 1.8-fold lower. In turn, `CC[C@@H](C)[C@@H](NC(=O)[C@@H](CC(C)C)[C@H](O)C[C@H]1CCCN1C(=O)CCC(C)C)C(=O)N[C@@H](C(=O)N1CCC[C@@H]1C(=O)N1CCC[C@@H]1C(N)=O)C(C)C` showed an IC50 of 520 µM.

With `CCCC(CCC)C(=O)N1CCC[C@@H]1C[C@@H](O)[C@H](CC(C)C)C(=O)N[C@@H](C(=O)N[C@@H](C(=O)N1CCC[C@@H]1C(=O)N1CCC[C@@H]1C(N)=O)C(C)C)[C@H](C)CC`, the IC50 was found to be 420 µM. This IC50 and that of the compound before are within 1.5-fold of each other.

The compound `CC[C@@H](C)[C@@H](N)C(=O)N1CCC[C@@H]1C[C@@H](O)[C@H](CC(C)C)C(=O)N[C@@H](C(=O)N[C@@H](C(=O)N1CCC[C@@H]1C(=O)N1CCC[C@@H]1C(N)=O)C(C)C)[C@H](C)CC` came in with a concentration for half-maximal inhibition (IC50) of 1500 µM.

`CC[C@@H](C)[C@@H](NC(=O)[C@@H](CC(C)C)[C@H](O)C[C@H]1CCCN1C(=O)[C@H](NC(=O)[C@H](N)CCC(N)=O)[C@H](C)CC)C(=O)N[C@@H](C(=O)N1CCC[C@@H]1C(=O)N1CCC[C@@H]1C(N)=O)C(C)C` yielded a half-maximal inhibitory concentration (IC50) of 2000 µM. The same measure, in the same setting: to `CC[C@@H](C)[C@@H](NC(=O)[C@@H](CC(C)C)[C@H](O)C[C@H]1CCCN1C(=O)[C@H](NC(C)=O)[C@H](C)CC)C(=O)N[C@@H](C(=O)N1CCC[C@@H]1C(=O)N1CCC[C@@H]1C(N)=O)C(C)C` (Ac-[dI][X1][dI][dV][dP][dP]-NH2) belongs 110 µM; to `CC[C@@H](C)[C@@H](NC(=O)[C@@H](CC(C)C)[C@H](O)C[C@H]1CCCN1C(=O)NCc1ccccc1)C(=O)N[C@@H](C(=O)N1CCC[C@@H]1C(=O)N1CCC[C@@H]1C(N)=O)C(C)C` ({NHBn-CO}-[X1][dI][dV][dP][dP]-NH2), 160 µM.
